We go through nine compounds from ChEMBL document CHEMBL4364290, “Light-controlled inhibition of BRAFV600E kinase” (Eur J Med Chem, 2019).

The source made the active and inactive calls. The rule behind the calls is not given here.

One may read the IC50 as the concentration at which inhibition is half-maximal.

The target in the first data set is T1, Serine/threonine-protein kinase B-raf (Homo sapiens, UniProt P15056, V600E). As to the kind of experiment: Inhibition of human recombinant BRAF V600E mutant using MEK1 as substrate measured after 1 hr by Western blot analysis.
T1 sequence (P15056 2-766 V600E limits assumed): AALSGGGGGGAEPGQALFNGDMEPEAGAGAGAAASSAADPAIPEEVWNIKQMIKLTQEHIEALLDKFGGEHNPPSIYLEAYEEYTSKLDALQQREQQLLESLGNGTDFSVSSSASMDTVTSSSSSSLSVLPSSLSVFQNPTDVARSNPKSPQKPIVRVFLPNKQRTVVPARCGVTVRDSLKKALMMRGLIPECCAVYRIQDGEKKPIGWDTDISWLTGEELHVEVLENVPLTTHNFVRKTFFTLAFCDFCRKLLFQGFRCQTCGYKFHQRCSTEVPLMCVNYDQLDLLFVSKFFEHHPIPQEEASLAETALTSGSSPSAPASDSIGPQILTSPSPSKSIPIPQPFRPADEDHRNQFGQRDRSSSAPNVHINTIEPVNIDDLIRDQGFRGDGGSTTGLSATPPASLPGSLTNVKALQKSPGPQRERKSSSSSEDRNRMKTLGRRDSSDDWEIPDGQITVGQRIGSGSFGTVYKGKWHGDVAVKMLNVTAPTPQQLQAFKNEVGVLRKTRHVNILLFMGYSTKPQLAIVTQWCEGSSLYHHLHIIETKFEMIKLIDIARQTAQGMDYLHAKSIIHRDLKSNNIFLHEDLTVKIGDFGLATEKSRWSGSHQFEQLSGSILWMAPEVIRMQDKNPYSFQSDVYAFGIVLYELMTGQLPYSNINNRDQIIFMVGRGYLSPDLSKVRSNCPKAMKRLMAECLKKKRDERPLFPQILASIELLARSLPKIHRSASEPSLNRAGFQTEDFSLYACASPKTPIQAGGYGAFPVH
Conditions: not given
For orientation: A western blot detects proteins with antibodies after separation by electrophoresis.
With `COc1n[nH]c2ncc(NC(=O)c3c(F)ccc(NS(=O)(=O)c4ccccc4)c3F)cc12`, the IC50 was determined as 22 nM.

Test system in another data set: not listed separately
As to the kind of experiment: Drug isomerization in DMSO-d6 irradiated at 365 nm assessed as rate of thermal relaxation measured as cis isomer level at PSS at 2 mg/ml measured after 70 hrs storage in dark at room temperature by 1H-NMR spectroscopic analysis.
Conditions: not given
As for `COc1n[nH]c2ncc(NC(=O)c3c(F)ccc(/N=N\c4ccccc4C)c3F)cc12`, the Drug metabolism is 62%.

Test system in the next data set: not listed separately
The experiment in a line: Drug isomerization in bovine plasma at 10 uM measured after 20 hrs at 37 degC by LCMS analysis. The data set is classed as ADME, cell-free, Bos taurus. The following applies: cattle.
For the compound `COc1n[nH]c2ncc(NC(=O)c3c(F)ccc(/N=N\c4ccccc4)c3F)cc12`, the Drug metabolism result was “Metabolite_Detected”.

The next data set relates to Serine/threonine-protein kinase B-raf (Homo sapiens), P15056 [V600E]. The experiment in a line: Inhibition of BRAF V600E mutant in human SK-MEL-28 cells using peptide substrate by STK-Pamchip array-based method. The data set is classed as cell-based.
Sequence of Serine/threonine-protein kinase B-raf (Homo sapiens), P15056 [V600E] (P15056 whole entry V600E): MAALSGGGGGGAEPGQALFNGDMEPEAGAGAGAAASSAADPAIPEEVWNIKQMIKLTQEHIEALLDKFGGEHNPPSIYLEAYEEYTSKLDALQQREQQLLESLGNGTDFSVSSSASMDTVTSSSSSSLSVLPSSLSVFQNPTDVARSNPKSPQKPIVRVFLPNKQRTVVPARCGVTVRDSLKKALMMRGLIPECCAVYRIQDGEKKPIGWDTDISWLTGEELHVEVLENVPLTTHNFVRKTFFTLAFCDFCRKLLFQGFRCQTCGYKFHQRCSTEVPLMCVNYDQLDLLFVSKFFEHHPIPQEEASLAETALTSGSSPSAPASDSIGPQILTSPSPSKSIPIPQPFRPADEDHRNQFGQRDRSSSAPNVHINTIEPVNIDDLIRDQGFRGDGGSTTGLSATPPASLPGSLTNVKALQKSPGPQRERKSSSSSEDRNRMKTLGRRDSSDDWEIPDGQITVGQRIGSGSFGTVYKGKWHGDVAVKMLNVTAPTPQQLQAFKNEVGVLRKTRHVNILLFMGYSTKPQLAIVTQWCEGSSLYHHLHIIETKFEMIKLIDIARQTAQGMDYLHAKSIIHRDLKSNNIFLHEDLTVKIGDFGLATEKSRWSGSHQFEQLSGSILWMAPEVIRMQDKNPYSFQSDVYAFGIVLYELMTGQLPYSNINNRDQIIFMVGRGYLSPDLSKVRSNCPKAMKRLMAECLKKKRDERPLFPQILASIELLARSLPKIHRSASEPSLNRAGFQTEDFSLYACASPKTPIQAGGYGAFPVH
Conditions: not given
In a few lines:
(§1)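 SK-Mel-28 cell lysates treated with DMSO control or inhibitor, either dark (thermally adapted) or irradiated with 365 nm light; kinase activity profiled on PamGene STK peptide chips.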
For `COc1n[nH]c2ncc(NC(=O)c3c(F)ccc(NS(=O)(=O)c4ccccc4)c3F)cc12`, the inhibition entry is “Active”.

The test system of a further data set is A-375. As to the kind of experiment: Cytotoxicity against human A375 cells harboring BRAF V600E mutant assessed as reduction in cell viability at 10 uM incubated for 24 hrs by MTS assay.
Conditions: not given
The data set is classed as functional, cell-based. In a few lines:
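A375 melanoma cells (BRAF V600E) exposed 24 h to 10 µM compound, thermally adapted or 365 nm-irradiated, versus DMSO control; viability by MTS assay.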
(Formazan colour is commonly taken as a measure of viable cells.)
`CCCS(=O)(=O)Nc1ccc(F)c(C(=O)c2c[nH]c3ncc(-c4ccc(Cl)cc4)cc23)c1F`: the result was Active.

As for `COc1n[nH]c2ncc(NC(=O)c3c(F)ccc(NS(=O)(=O)c4ccccc4)c3F)cc12`, the outcome was Active.

Test system in another data set: not listed separately
The experiment in a line: Thermal re-isomerization in bovine plasma assessed as trans-isomer formation at 10 uM measured after 1 hr at 37 degC using pre-irradiated compound at 365 nm light for 1 hr by LCMS analysis. The class given is ADME, cell-free, Bos taurus. The following applies: cattle.
Consider `COc1n[nH]c2ncc(NC(=O)c3c(F)ccc(/N=N\c4ccccc4)c3F)cc12`, for which the Drug metabolism entry is recorded as “Metabolite_Detected”.

The target in another data set is T1, Serine/threonine-protein kinase B-raf. As to the kind of experiment: Inhibition of human recombinant N-terminal GST/His6-tagged BRAF V600E mutant (Q417 to H766 residues) expressed in Sf9 insect cells using MEK1 as substrate measured after 1 hr using light irradiated compound at 365 nm for 45 mins by Western blot analysis.
Conditions: not given
As for `COc1ccc(/N=N\c2ccc(F)c(C(=O)Nc3cnc4[nH]nc(OC)c4c3)c2F)cc1`, the IC50 was 470 nM.

Regarding `COc1n[nH]c2ncc(NC(=O)c3c(F)ccc(/N=N\c4ccc(C)cc4)c3F)cc12`, the IC50 worked out at 9 nM.

On to `COc1ccccc1/N=N\c1ccc(F)c(C(=O)Nc2cnc3[nH]nc(OC)c3c2)c1F`, for which the IC50 was 360 nM.

With `COc1n[nH]c2ncc(NC(=O)c3c(F)ccc(/N=N\c4ccc(F)cc4)c3F)cc12`, the IC50 turned out to be 8100 nM.

With `COc1ccc(/N=N\c2cccc(C(=O)Nc3cnc4[nH]nc(OC)c4c3)c2)cc1`, the IC50 turned out to be 450 nM.

On to `COc1n[nH]c2ncc(NC(=O)c3c(F)ccc(/N=N\c4ccccc4C)c3F)cc12`, for which the IC50 was 540 nM.

Turning to `COc1n[nH]c2ncc(NC(=O)c3c(F)ccc(/N=N\c4ccccc4)c3F)cc12`, the IC50 amounted to 157 nM.

The next data set concerns Serine/threonine-protein kinase B-raf (Homo sapiens), P15056 [V600E]. The experiment in a line: Inhibition of BRAF V600E mutant in human SK-MEL-28 using peptide as substrate using irradiated compound at 365 nm light for 45 mins by STK-Pamchip array-based method. The data set is classed as cell-based.
Conditions: not given
In a few lines:
as §1
As to `COc1n[nH]c2ncc(NC(=O)c3c(F)ccc(/N=N\c4ccccc4)c3F)cc12`, the inhibition result was “inactive”.

Test system in the next data set: not listed separately
As to the kind of experiment: Half life of the compound in pH 7.5 tris HCl buffer at 2 mg/ml measured at room temperature under 365 nm light irradiation using trans-isomer form of compound by 1H-19F NMR spectroscopic analysis.
Conditions: not given
The essentials: (§2)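 Cis isomer generated by 365 nm irradiation to PSS; half-life of thermal cis-to-trans relaxation followed at room temperature in DMSO, in BRAF assay buffer, or in 1:1 BRAF assay buffer/acetonitrile where solubility required.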
Compound `COc1ccc(/N=N\c2cccc(C(=O)Nc3cnc4[nH]nc(OC)c4c3)c2)cc1` displayed a T1/2 of over 10 h.

Take `COc1n[nH]c2ncc(NC(=O)c3c(F)ccc(/N=N\c4ccccc4)c3F)cc12`: the T1/2 stood at 5.4 h.

Test system in another data set: not listed separately
As to the kind of experiment: Drug re-isomerization in DMSO-d6 assessed as cis isomer level at PSS at 2 mg/ml measured after 20 hrs under dark condition at room temperature using irradiated compound by 1H-NMR spectroscopic analysis.
Conditions: not given
Turning to `COc1ccc(/N=N\c2ccc(F)c(C(=O)Nc3cnc4[nH]nc(OC)c4c3)c2F)cc1`, the Drug metabolism stood at 79%.

For `COc1n[nH]c2ncc(NC(=O)c3c(F)ccc(/N=N\c4ccc(C)cc4)c3F)cc12`, the Drug metabolism came out at 73%.

Regarding `COc1n[nH]c2ncc(NC(=O)c3c(F)ccc(/N=N\c4ccc(F)cc4)c3F)cc12`, the Drug metabolism was 60%.

Take `COc1ccc(/N=N\c2cccc(C(=O)Nc3cnc4[nH]nc(OC)c4c3)c2)cc1`: the Drug metabolism came to 34%.

Regarding `COc1n[nH]c2ncc(NC(=O)c3c(F)ccc(/N=N\c4ccccc4)c3F)cc12`, the Drug metabolism amounted to 36%.

Test system in another data set: not listed separately
As to the kind of experiment: Half life of the compound in pH 7.5 tris HCl buffer/acetonitrile at 2 mg/ml measured at room temperature under 365 nm light irradiation using trans-isomer form of compound by 1H-19F NMR spectroscopic analysis.
Conditions: not given
The essentials: as §2
In turn, `COc1ccc(/N=N\c2ccc(F)c(C(=O)Nc3cnc4[nH]nc(OC)c4c3)c2F)cc1` displayed a T1/2 of over 24 h.

`COc1n[nH]c2ncc(NC(=O)c3c(F)ccc(/N=N\c4ccc(C)cc4)c3F)cc12` yielded a T1/2 of over 24 h.

`COc1ccccc1/N=N\c1ccc(F)c(C(=O)Nc2cnc3[nH]nc(OC)c3c2)c1F` returned a T1/2 of over 24 h.

Compound `COc1n[nH]c2ncc(NC(=O)c3c(F)ccc(/N=N\c4ccc(F)cc4)c3F)cc12` had a T1/2 of over 24 h.

`COc1n[nH]c2ncc(NC(=O)c3c(F)ccc(/N=N\c4ccccc4C)c3F)cc12` came in with a T1/2 of over 24 h.

Test system in another data set: not listed separately
As to the kind of experiment: Drug isomerization in DMSO-d6 irradiated at 365 nm assessed as rate of thermal relaxation measured as cis isomer level at PSS at 2 mg/ml measured after 18 hrs storage in dark at room temperature by 1H-NMR spectroscopic analysis.
Conditions: not given
In the case of `COc1ccccc1/N=N\c1ccc(F)c(C(=O)Nc2cnc3[nH]nc(OC)c3c2)c1F`, the Drug metabolism came out at 79%.

Test system in another data set: not listed separately
As to the kind of experiment: Half life of the compound in DMSO-d6 at 2 mg/ml measured at room temperature under 365 nm light irradiation using trans-isomer form of compound by 1H-19F NMR spectroscopic analysis.
Conditions: not given
The essentials:
as §2
`COc1ccc(/N=N\c2ccc(F)c(C(=O)Nc3cnc4[nH]nc(OC)c4c3)c2F)cc1` came in with a T1/2 of over 10 h.

`COc1n[nH]c2ncc(NC(=O)c3c(F)ccc(/N=N\c4ccc(C)cc4)c3F)cc12` showed a T1/2 of over 20 h.

`COc1ccccc1/N=N\c1ccc(F)c(C(=O)Nc2cnc3[nH]nc(OC)c3c2)c1F` had a T1/2 of over 24 h.

`COc1n[nH]c2ncc(NC(=O)c3c(F)ccc(/N=N\c4ccc(F)cc4)c3F)cc12` came in with a T1/2 of over 20 h.

The compound `COc1ccc(/N=N\c2cccc(C(=O)Nc3cnc4[nH]nc(OC)c4c3)c2)cc1` displayed a T1/2 of over 10 h.

On to `COc1n[nH]c2ncc(NC(=O)c3c(F)ccc(/N=N\c4ccccc4C)c3F)cc12`, for which the T1/2 was over 70 h.

`COc1n[nH]c2ncc(NC(=O)c3c(F)ccc(/N=N\c4ccccc4)c3F)cc12` returned a T1/2 of over 10 h.
